Source: PMC8553955 (Plant Communications, 2021)

Key:
[1] = test system: Phelipanche ramosa seeds; experiment: Inhibition of P. ramosa germination stimulation induced by GR24 or 2-PEITC; format: in vivo
Procedure, shortened: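 Seeds from a genetic-group-1 population were surface-sterilized and conditioned in darkness at 21°C. Germination was stimulated with 10 nM (±)-GR24 or 100 nM 2-PEITC in the presence of test compound. Maximum inhibition and IC50 were derived from the response.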

[2] = test system: PrKAI2d3; experiment: Thermostability of PrKAI2d3 by nanoDSF; format: binding, Phelipanche ramosa; settings: PrKAI2d3 at 10 μM, ligands at 100 μM
Procedure, shortened: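 Protein at about 10 μM in PBS (100 mM phosphate pH 6.8, 150 mM NaCl) was mixed with ligand or no ligand. Intrinsic fluorescence (350/330 nm ratio) was recorded over a 1°C/min temperature ramp at 55% excitation. Apparent Tm was taken from the first derivative of the ratio curve.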

[3] = test system: A. thaliana htl-3/p35S::GFP-PrKAI2d3 seeds; experiment: Arabidopsis germination assay, htl-3 complemented with PrKAI2d3; format: in vivo, Arabidopsis thaliana; settings: Arabidopsis Col-0, htl-3 and the three p35S::GFP-PrKAI2d3 complemented lines; data not shown
Procedure, shortened: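 After-ripened (≥6 weeks), surface-sterilized seeds were suspended in 1 mM HEPES pH 7.5 at 10 mg/mL and dispensed at about 20–25 seeds per well. Stimulant (GR24 isomers) or DMSO control was added. Plates were incubated either 5 days at 25°C in darkness or, for thermo-inhibition, 7 days at 32–34°C under constant light (10 μmol m−2 s−1). Germination was scored as radicle protrusion. Groups were compared by Kruskal–Wallis.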

[4] = test system: Phelipanche ramosa seeds; experiment: Germination stimulation activity assay on P. ramosa seeds; settings: in vivo
[5] = test system: PrKAI2d3; experiment: Enzymatic assays with profluorescent probes and p-nitrophenyl acetate; format: biochemical, Phelipanche ramosa
[6] = test system: pea (Pisum sativum) shoot branching; experiment: Pea shoot branching assay; format: in vivo; settings: direct injection in the stem, 100 μM, rms1-10
[7] = test system: Striga hermonthica seeds; experiment: Germination stimulation activity assay on S. hermonthica seeds; format: in vivo
Procedure, shortened: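 Surface-sterilized seeds were conditioned in darkness at 30°C. Compounds were dissolved at 10 mM in DMSO, serially diluted in water/DMSO 9:1, and applied at 10−13 to 10−6 M (final water/DMSO 99:1). Controls were 1% DMSO (negative) and 1 μM (±)-GR24 (positive). Germination was expressed relative to the positive control in each assay, with at least three repeats. EC50 came from a four-parameter logistic fit.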

[8] = test system: A. thaliana htl-3/ShHTL7 seeds; experiment: Arabidopsis germination assay, htl-3 expressing ShHTL7; format: in vivo
[9] = test system: rice (Oryza sativa); settings: high concentration (50 μM); ref Nakamura et al., 2013; cited from earlier work

## CC1=CC(=O)CC(C)(C)[C@@]1(O)/C=C/C(C)=C\C(=O)O [ABA, abscisic acid]
[1]; 2-PEITC (100 nM)
  IC50: 34 nM
[1]; GR24 (10 nM)
  IC50: 100 nM

## S=C=NCCc1ccccc1 [2-PEITC, phenethyl isothiocyanate]
[2]
  apparent melting temperature (Tm): 45.1 °C
[3]
  sensitivity of germination in words: insensitive
[4]
  Seeds of P. ramosa fold less sensitive than to (±)-GR24: approximately 10 000 fold

## CC(=O)Oc1ccc([N+](=O)[O-])cc1 [p-NPA, para-nitrophenyl acetate]
[5]
  PrKAI2d3 hydrolase activity with generic substrate, in words: no hydrolytic activity was detected

## CC1=CC(O)OC1=O [D-OH, 4-Hydroxy-2-methylbut-2-en-4-olide]
[6]
  effect on branching control in pea, in words: no effect on branching control
[7]
  EC50: 1200 nM
[8]
  EC50: 3100 nM
[9]
  bioactivity in rice, in words: bioactive
